Most compounds without a hit are left out; they make up all but 1.8% or so of the library.
M4 ag = CHRM4 agonism in calcium assay; P08173; CHO-K1 hM4/Gqi5, Fluo-8 calcium fluorescence; vehicle 0%, full acetylcholine response 100%; 360,000 tested, 0.14% active; AID 624127; activation, % at 3 µM;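 active = activation above the run mean over all test wells plus 3 SD, cut at about 32% in these data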;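 also: peak over basal fluorescence ratio per well then scaled between controls; 0% = DMSO wells and 100% = acetylcholine at EC100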
CHRM5 PAM = CHRM5 positive allosteric modulation. P08912. CHO-K1 hM5, Fluo-8 calcium, ACh EC20 PAM; 0% = ACh EC20, 100% = ACh EC100. activation, % at 3 µM. 360,000 tested, 0.3% active;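 active = activation above the run cutoff, the mean activation of all test compounds plus 3 SD, cut at about 18% in these data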
Target sequence (P08912 whole entry, looked up): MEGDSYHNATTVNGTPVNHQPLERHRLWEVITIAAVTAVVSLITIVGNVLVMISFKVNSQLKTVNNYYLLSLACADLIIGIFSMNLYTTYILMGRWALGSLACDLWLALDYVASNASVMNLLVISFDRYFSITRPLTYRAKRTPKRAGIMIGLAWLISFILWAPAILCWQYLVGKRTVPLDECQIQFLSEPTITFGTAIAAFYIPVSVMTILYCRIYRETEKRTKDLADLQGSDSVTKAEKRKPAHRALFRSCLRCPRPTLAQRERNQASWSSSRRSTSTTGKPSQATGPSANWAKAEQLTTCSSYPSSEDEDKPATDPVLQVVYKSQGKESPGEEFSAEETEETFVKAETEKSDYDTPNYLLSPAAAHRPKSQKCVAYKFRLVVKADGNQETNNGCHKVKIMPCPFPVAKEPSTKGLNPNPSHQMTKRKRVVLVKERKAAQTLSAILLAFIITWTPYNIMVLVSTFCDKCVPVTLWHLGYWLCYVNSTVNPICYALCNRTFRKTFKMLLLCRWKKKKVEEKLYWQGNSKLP
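Probe or stimulus: acetylcholine, EC20 level; Assay system: human M5 receptor in CHO-K1 cells; Schedule: compound preincubation 140 s before EC20 acetylcholine addition; Technique: intracellular calcium via Fluo-8 fluorescence; Dosing: single-point, 3 µM nominal; Read-out basis: percent activation from peak-over-basal fluorescence ratio, scaled EC20-to-EC100 acetylcholine; Repeats: one well per compound, no replicates.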
CHRM5 antagonist = CHRM5 antagonism in calcium assay; 360,000 tested, 0.59% active; inhibition, % at 3 µM; AID 624040; CHO-hM5 cells, Fluo-8 calcium fluorescence, ACh EC80; P08912;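 active = inhibition above a per-plate cutoff, the mean of that plate's test compounds plus 3 SD, cut at about 27% in these data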;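 also: 0% = acetylcholine EC80 with DMSO and 100% = DMSO without agonist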
M4 PAM = CHRM4 positive allosteric modulation; 360,000 tested, 0.4% active; AID 624126; activation, % at 3 µM; CHO-K1 hM4/Gqi5, Fluo-8 calcium fluorescence, ACh EC20; 0% = ACh EC20, 100% = maximal ACh; P08173;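 active = activation above its plate's cutoff, the mean activation of sample wells plus 3 SD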
M5 ag = CHRM5 agonism in calcium assay; P08912; CHO-K1 hM5 cells, Fluo-8 calcium fluorescence; 0% DMSO wells, 100% maximal acetylcholine response; activation, % at 3 µM; 360,000 tested, 0.19% active; AID 624037;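 active = activation above the run's mean over test compounds plus 3 SD, cut at about 23% in these data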;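 also: signal is peak over basal fluorescence ratio across the kinetic read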
CHRM4 antagonist = antagonists of human muscarinic M4 receptor (CHRM4); AID 624125; CHO-hM4 cells, ACh EC80, Fluo-8 calcium fluorescence; inhibition, % at 3 µM; 360,000 tested, 0.73% active; P08173;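 active = inhibition above its plate's cutoff, the mean inhibition of sample wells plus 3 SD, cut at about 27% in these data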;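 also: 0% = acetylcholine EC80 with DMSO and 100% = DMSO without agonist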
* = called active by the depositor.

SMILES | M4 ag | CHRM5 PAM | CHRM5 antagonist | M4 PAM | M5 ag | CHRM4 antagonist
CCC1CCCCN1S(=O)(=O)c1ccc(-n2cnnn2)c(C)c1 (configuration not stated) | 0.4 | -1.5 | 11.9 | -4.4 | -2.4 | 4.7
CN1CCN(C(=O)C2=C[C@@H](C(C)(C)C)C[C@@H](OCc3ccc(CO)cc3)O2)CC1 | 0.3 | 1.5 | 7.2 | -2.1 | 3.0 | -6.6
C=CCCC1(C)C(=O)N(c2ccccc2)c2ccccc21 (configuration not stated) | -0.6 | 24.7* | 21.3 | -3.9 | -1.6 | -4.3
CCOC(=O)CCc1nn(C)c(=O)c2ccccc12 | 3.2 | -13.8 | 66.6* | 7.7 | -2.8 | -0.3
COc1ccc(OCCN(C)C(=O)c2cccc(S(=O)(=O)N(C)c3ccccc3)c2)cc1 | 22.6 | -28.5 | 13.3 | -6.5 | 0.4 | -15.6
CCCC(=O)N/N=C1\CS(=O)(=O)N(C)c2ccsc21 | 2.8 | -2.8 | 1.9 | -17.7 | -0.7 | 51.0*
COc1ccccc1NS(=O)(=O)c1cccc(C(=O)NCC(c2ccccc2OC)N2CCCC2)c1 (configuration not stated) | 0.9 | -24.5 | 6.7 | -10.0 | -10.7 | 2.6
COc1ccc(CNCc2cn(-c3cccc(F)c3)nc2-c2ccc(C)o2)cc1 | 4.0 | -1.1 | -3.5 | 7.4 | 5.6 | 34.1*
CCOC(=O)C1(Cc2ccc(OC)cc2)CCN(C(=O)CCn2cccn2)CC1 | 3.6 | 1.0 | 3.5 | 7.1 | -0.9 | -3.5
COC(=O)[C@H](Cc1ccccc1)NC(=O)NCCC1=CCCCC1 | 1.9 | -23.3 | 62.8* | -0.1 | -6.1 | 14.2
CC(C)CCn1nc(C(=O)OCC(=O)NC(C)c2ccccc2)c2ccccc2c1=O (configuration not stated) | -0.2 | 2.1 | 29.3* | -0.9 | -2.9 | 0.7
Cc1ccc(NC(=O)c2ccccc2NS(=O)(=O)c2ccc(Cl)s2)cc1S(=O)(=O)N1CCOCC1 | 13.7 | -19.9 | 31.8* | -10.3 | 4.9 | 13.4
CC(C)CC(=O)Nc1nc2ccc(S(=O)(=O)N3CCOCC3)cc2s1 | 2.7 | 19.1* | -7.6 | -3.2 | 0.5 | -10.0
Cc1cc(C(=O)N2CCN(c3ccc([N+](=O)[O-])cc3)CC2)c(C)o1 | 5.6 | -12.8 | 8.9 | -1.7 | 1.9 | -8.1
S=C(NCc1cccs1)NCC1CCCO1 (configuration not stated) | -0.2 | 0.0 | 2.6 | 4.9 | -5.5 | -16.4
O=C(CNC(=O)Cc1ccccc1)N=Nc1c(O)n(Cc2ccc3c(c2)OCO3)c2ccccc12 | 0.7 | 11.0 | -4.5 | 21.2* | -4.3 | -17.8
COc1cccc(C2SCC(=O)N2c2ccc(C)cc2)c1OC (configuration not stated) | -0.5 | -18.9 | 22.2 | -38.9 | -7.4 | 64.9*
CN(C)c1ccc(/C=C(\C#N)C(=O)c2ccccc2)cc1 | 70.1* | -20.9 | 39.8* | -23.1 | 63.2* | 36.7*
O=C(CSc1nc2cc(Cl)ccc2s1)NC1CCCc2ccccc21 (configuration not stated) | 0.0 | 1.1 | -3.1 | 2.1 | -4.7 | 4.1
C[C@H](NC(=O)c1nc[nH]c1C(=O)NCc1ccc(CNC(=O)OC(C)(C)C)cc1)C(=O)OCc1ccccc1 | 24.1 | -39.3 | 29.3* | -12.6 | 2.2 | 49.7*
CCNc1nnc(CCn2nc(C)c(Br)c2C)s1 | 2.5 | 24.2* | -16.8 | 11.1 | -1.0 | 2.2
O=C(CN1CCCC1)N1c2ccccc2Sc2ccc(Cl)cc21 | 1.4 | -33.6 | 95.9* | -18.2 | -25.9 | 93.9*
O=C1/C(=C\c2ccc(C(F)(F)F)cc2)CSc2sccc21 | -0.9 | 1.2 | 0.0 | 5.8 | -3.0 | -11.6
CCCCCCCCn1c2c(c(=N)c3ccccc31)CCC2 | 20.7 | -16.3 | 48.2* | -18.7 | -2.4 | 58.0*
CC(C)N(C(=O)CN(C#N)c1nc(N(C)C)nc(N(C)C)n1)c1ccccc1 | 0.2 | 2.6 | -2.5 | 41.6* | 1.7 | -1.3
SMILES | M4 ag | CHRM5 PAM | CHRM5 antagonist | M4 PAM | M5 ag | CHRM4 antagonist
CCCC(=O)Nc1ccc2c(c1)nc1n2CCOC1 | 0.8 | 4.7 | -10.0 | 31.0* | 3.0 | 3.1
O=C(O)c1cc([N+](=O)[O-])ccc1NCCCc1ccccc1 | 3.6 | -14.9 | 5.7 | 1.6 | 34.6* | -1.4
Cc1ccc(NC(=O)OCCN2CCN(S(=O)(=O)c3ccc(C)cc3)CCC2=O)cc1 | 6.6 | -0.1 | -3.6 | 4.8 | 5.5 | -6.2
CCCCC(=O)N(C)c1c(C)nc2ccc(C(=O)N3CCCCC3)cn12 | 0.3 | 3.3 | 17.1 | 3.2 | 1.7 | -6.7
O=C1NC(=Nc2ccccc2)SC1Cc1ccccc1 (configuration not stated) | 18.2 | -11.0 | 27.0* | -3.6 | -3.0 | -2.2
Cc1ccc(Oc2ccc(S(=O)(=O)N3CCOCC3)cc2C(N)=O)cc1C | 3.2 | -4.0 | 10.5 | 0.2 | -0.1 | 1.1
OC(CCN1CCCCC1)c1ccc(-c2ccccc2)cc1 (configuration not stated) | 3.0 | -1.7 | 7.0 | -12.7 | -4.8 | 14.4
CCOC(=O)c1cnc(SCCc2ccccc2)nc1N | -2.9 | 3.4 | -6.7 | 34.8* | -4.8 | 2.1
CCCCn1c(-c2ccc([N+](=O)[O-])cc2)n[nH]c1=S | 0.7 | -20.5 | 46.0* | -24.2 | -7.3 | 95.4*
Oc1ccc(-c2n[nH]c(C(F)(F)F)c2-c2ccccc2)c(O)c1 | 28.9 | -15.0 | 63.6* | -18.7 | 1.6 | 46.8*
COc1ccc(NC(=O)CSc2nc(N)c(NC(=O)c3ccccc3F)c(=O)[nH]2)cc1 | 0.7 | 0.7 | 9.6 | 16.7* | -2.4 | 1.9
O=C(Cn1cnc2c(nnn2Cc2ccccc2)c1=O)c1ccccc1 | 5.2 | -3.7 | -0.1 | 18.1* | 1.7 | -22.3
C=CCNc1sc(C(=O)c2ccccc2)c(N)c1-c1nc2ccccc2s1 | -2.7 | 19.7* | -5.6 | 28.8* | -6.0 | -3.3
COc1ccc(C(=O)Nn2c(CC(C)C)nc3cc(Cl)ccc3c2=O)c(OC)c1 | -0.5 | 5.7 | 5.3 | 5.0 | -2.7 | -3.2
O=C(CSc1nc2ccccc2c(=O)[nH]1)c1ccccc1 | 2.6 | -3.4 | -3.6 | 6.5 | 2.3 | -8.1
Cc1nc(N(C)Cc2ccccc2)c2nnn(Cc3ccccc3)c2n1 | -1.0 | 12.4 | 1.4 | 5.7 | -7.8 | -1.2
COc1cc(NC(=O)NCC2CCN(Cc3ccccc3F)CC2)cc(OC)c1 | 2.0 | 1.2 | -4.4 | -6.8 | -5.9 | -2.1
COc1cccc(N(C(=O)Cn2nnc3ccccc32)C(C(=O)NCc2ccco2)c2cccnc2)c1 (configuration not stated) | 1.2 | 2.5 | -0.6 | 1.4 | -0.2 | -3.7
CCCCCCn1c(=O)[nH]c2nc3cc(N)c(C)cc3nc2c1=O | 36.9* | -24.1 | 37.2* | -13.8 | 104.1* | 26.1
CC1(C(=O)NCCOc2ccccc2Cl)CC1(Cl)Cl (configuration not stated) | -0.6 | 11.7 | -12.8 | -3.8 | -6.5 | -8.4

Source: PubChem
